# Assay results from ChEMBL document CHEMBL1765029, “Synthesis and biological evaluation of estradiol linked pyrrolo[2,1-c][1,4]benzodiazepine (PBD) conjugates as potential anticancer agents” (2011).
# Active and inactive are the calls of the source. The calls are words filed in the database; no cut-off is given here.
# Tested on: MCF7
# Test: Cell cycle arrest in human MCF7 cells assessed as accumulation at S phase using propidium iodide staining at 4 uM after 24 hrs by flow cytometry
# Type: functional
# How it was run: (§1)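 MCF-7 cells (5 × 10⁵ per 60 mm dish) grown 24 h, then exposed to 4 µM compound for a further 24 h; DMSO-treated control. Cells trypsinised, fixed in ice-cold 70% ethanol at 4 °C for 30 min, RNase-treated (1 mg/mL, 37 °C, 30 min), stained with propidium iodide/citrate/Triton X-100. DNA content read on 20,000 events by flow cytometry; percent cells per phase reported.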
row,SMILES,Activity
1,COc1cc2c(cc1OCc1cn(CCCCCOc3ccc4c(c3)CC[C@@H]3[C@@H]4CC[C@]4(C)[C@@H](O)CC[C@@H]34)nn1)N=C[C@@H]1CC(F)(F)CN1C2=O,22.3%
2,COc1cc2c(cc1OCc1cn(CCCCCOc3ccc4c(c3)CC[C@@H]3[C@@H]4CC[C@]4(C)[C@@H](O)CC[C@@H]34)nn1)N=C[C@@H]1C[C@@H](F)CN1C2=O,25.8%

# Tested on: A2780
# Test: Cytotoxicity against human A2780 cells by sulforhodamine B method
# Type: functional
row,SMILES,GI50
1,COc1cc2c(cc1OCc1cn(CCCCCOc3ccc4c(c3)CC[C@@H]3[C@@H]4CC[C@]4(C)[C@@H](O)CC[C@@H]34)nn1)N=C[C@@H]1CC(F)(F)CN1C2=O,1800 nM
2,COc1cc2c(cc1OCc1cn(CCCCCOc3ccc4c(c3)CC[C@@H]3[C@@H]4CC[C@]4(C)[C@@H](O)CC[C@@H]34)nn1)N=C[C@@H]1C[C@@H](F)CN1C2=O,< 100 nM

# Tested on: MCF7
# Test: Cell cycle arrest in human MCF7 cells assessed as accumulation at G0 phase using propidium iodide staining at 4 uM after 24 hrs by flow cytometry
# Type: functional
# How it was run: as §1
row,SMILES,Activity
1,COc1cc2c(cc1OCc1cn(CCCCCOc3ccc4c(c3)CC[C@@H]3[C@@H]4CC[C@]4(C)[C@@H](O)CC[C@@H]34)nn1)N=C[C@@H]1CC(F)(F)CN1C2=O,0.74%
2,COc1cc2c(cc1OCc1cn(CCCCCOc3ccc4c(c3)CC[C@@H]3[C@@H]4CC[C@]4(C)[C@@H](O)CC[C@@H]34)nn1)N=C[C@@H]1C[C@@H](F)CN1C2=O,0.82%

# Tested on: A549
# Test: Cytotoxicity against human A549 cells by sulforhodamine B method
# Type: functional
row,SMILES,GI50
1,COc1cc2c(cc1OCc1cn(CCCCCOc3ccc4c(c3)CC[C@@H]3[C@@H]4CC[C@]4(C)[C@@H](O)CC[C@@H]34)nn1)N=C[C@@H]1CC(F)(F)CN1C2=O,170 nM
2,COc1cc2c(cc1OCc1cn(CCCCCOc3ccc4c(c3)CC[C@@H]3[C@@H]4CC[C@]4(C)[C@@H](O)CC[C@@H]34)nn1)N=C[C@@H]1C[C@@H](F)CN1C2=O,< 100 nM

# Tested on: not listed separately
# Test: Cytotoxicity against human DWD cells by sulforhodamine B method
# Type: functional
row,SMILES,GI50
1,COc1cc2c(cc1OCc1cn(CCCCCOc3ccc4c(c3)CC[C@@H]3[C@@H]4CC[C@]4(C)[C@@H](O)CC[C@@H]34)nn1)N=C[C@@H]1CC(F)(F)CN1C2=O,180 nM
2,COc1cc2c(cc1OCc1cn(CCCCCOc3ccc4c(c3)CC[C@@H]3[C@@H]4CC[C@]4(C)[C@@H](O)CC[C@@H]34)nn1)N=C[C@@H]1C[C@@H](F)CN1C2=O,120 nM

# Tested on: COLO 205
# Test: Cytotoxicity against human COLO205 cells by sulforhodamine B method
# Type: functional
row,SMILES,GI50
1,COc1cc2c(cc1OCc1cn(CCCCCOc3ccc4c(c3)CC[C@@H]3[C@@H]4CC[C@]4(C)[C@@H](O)CC[C@@H]34)nn1)N=C[C@@H]1CC(F)(F)CN1C2=O,160 nM
2,COc1cc2c(cc1OCc1cn(CCCCCOc3ccc4c(c3)CC[C@@H]3[C@@H]4CC[C@]4(C)[C@@H](O)CC[C@@H]34)nn1)N=C[C@@H]1C[C@@H](F)CN1C2=O,120 nM

# Tested on: MCF7
# Test: Induction of apoptosis in human MCF7 cells assessed up-regulation of p21 protein level at 4 uM after 24 hrs by Western blot analysis
# Type: functional, cell-based
# How it was run: (§2)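 MCF-7 cells (5 × 10⁵ per 60 mm dish) grown 24 h, then treated at 4 µM for 24 h. Lysis in ice-cold RIPA buffer with protease/phosphatase inhibitors; protein measured by Bradford. Fifty µg per lane resolved on 12% SDS-PAGE and transferred to PVDF. Blocked 2 h, primary antibody overnight at 4 °C, chemiluminescent detection; β-actin as loading control.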
row,SMILES,Activity
1,COc1cc2c(cc1OCc1cn(CCCCCOc3ccc4c(c3)CC[C@@H]3[C@@H]4CC[C@]4(C)[C@@H](O)CC[C@@H]34)nn1)N=C[C@@H]1C[C@@H](F)CN1C2=O,Active

# Tested on: KB
# Test: Cytotoxicity against human KB cells by sulforhodamine B method
# Type: functional
row,SMILES,GI50
1,COc1cc2c(cc1OCc1cn(CCCCCOc3ccc4c(c3)CC[C@@H]3[C@@H]4CC[C@]4(C)[C@@H](O)CC[C@@H]34)nn1)N=C[C@@H]1CC(F)(F)CN1C2=O,190 nM
2,COc1cc2c(cc1OCc1cn(CCCCCOc3ccc4c(c3)CC[C@@H]3[C@@H]4CC[C@]4(C)[C@@H](O)CC[C@@H]34)nn1)N=C[C@@H]1C[C@@H](F)CN1C2=O,< 100 nM

# Tested on: MCF7
# Test: Cell cycle arrest in human MCF7 cells assessed as accumulation at G2/M phase using propidium iodide staining at 4 uM after 24 hrs by flow cytometry
# Type: functional
# How it was run: as §1
row,SMILES,Activity
1,COc1cc2c(cc1OCc1cn(CCCCCOc3ccc4c(c3)CC[C@@H]3[C@@H]4CC[C@]4(C)[C@@H](O)CC[C@@H]34)nn1)N=C[C@@H]1CC(F)(F)CN1C2=O,21.8%
2,COc1cc2c(cc1OCc1cn(CCCCCOc3ccc4c(c3)CC[C@@H]3[C@@H]4CC[C@]4(C)[C@@H](O)CC[C@@H]34)nn1)N=C[C@@H]1C[C@@H](F)CN1C2=O,32.4%

# Tested on: MCF7
# Test: Cytotoxicity against human MCF7 cells by sulforhodamine B method
# Type: functional
row,SMILES,GI50
1,COc1cc2c(cc1OCc1cn(CCCCCOc3ccc4c(c3)CC[C@@H]3[C@@H]4CC[C@]4(C)[C@@H](O)CC[C@@H]34)nn1)N=C[C@@H]1CC(F)(F)CN1C2=O,110 nM
2,COc1cc2c(cc1OCc1cn(CCCCCOc3ccc4c(c3)CC[C@@H]3[C@@H]4CC[C@]4(C)[C@@H](O)CC[C@@H]34)nn1)N=C[C@@H]1C[C@@H](F)CN1C2=O,< 100 nM

# Tested on: MCF7
# Test: Induction of apoptosis in human MCF7 cells assessed as DNA fragmentation at 4 uM after 24 hrs by TUNEL assay relative to control
# Type: functional, cell-based
# How it was run: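 MCF-7 cells treated at 4 µM for 24 h; untreated cells as control. Nuclear DNA fragmentation detected by TdT-mediated fluorescein-dUTP nick-end labelling (ApoAlert kit). Labelled cells imaged by confocal microscopy, green stain marking TUNEL-positive cells.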
row,SMILES,Activity
1,COc1cc2c(cc1OCc1cn(CCCCCOc3ccc4c(c3)CC[C@@H]3[C@@H]4CC[C@]4(C)[C@@H](O)CC[C@@H]34)nn1)N=C[C@@H]1C[C@@H](F)CN1C2=O,Active

# Tested on: HOP-62
# Test: Cytotoxicity against human HOP62 cells by sulforhodamine B method
# Type: functional
row,SMILES,GI50
1,COc1cc2c(cc1OCc1cn(CCCCCOc3ccc4c(c3)CC[C@@H]3[C@@H]4CC[C@]4(C)[C@@H](O)CC[C@@H]34)nn1)N=C[C@@H]1CC(F)(F)CN1C2=O,190 nM
2,COc1cc2c(cc1OCc1cn(CCCCCOc3ccc4c(c3)CC[C@@H]3[C@@H]4CC[C@]4(C)[C@@H](O)CC[C@@H]34)nn1)N=C[C@@H]1C[C@@H](F)CN1C2=O,110 nM

# Tested on: MCF7
# Test: Induction of apoptosis in human MCF7 cells assessed as up-regulation of Bax gene at 4 uM after 24 hrs by Western blot analysis
# Type: functional, cell-based
# How it was run: as §2
row,SMILES,Activity
1,COc1cc2c(cc1OCc1cn(CCCCCOc3ccc4c(c3)CC[C@@H]3[C@@H]4CC[C@]4(C)[C@@H](O)CC[C@@H]34)nn1)N=C[C@@H]1C[C@@H](F)CN1C2=O,Active

# Tested on: MCF7
# Test: Cell cycle arrest in human MCF7 cells assessed as accumulation at G1 phase using propidium iodide staining at 4 uM after 24 hrs by flow cytometry
# Type: functional
# How it was run: as §1
row,SMILES,Activity
1,COc1cc2c(cc1OCc1cn(CCCCCOc3ccc4c(c3)CC[C@@H]3[C@@H]4CC[C@]4(C)[C@@H](O)CC[C@@H]34)nn1)N=C[C@@H]1CC(F)(F)CN1C2=O,55%
2,COc1cc2c(cc1OCc1cn(CCCCCOc3ccc4c(c3)CC[C@@H]3[C@@H]4CC[C@]4(C)[C@@H](O)CC[C@@H]34)nn1)N=C[C@@H]1C[C@@H](F)CN1C2=O,42.5%

# Tested on: not listed separately
# Test: Cytotoxicity against human Gurav cells by sulforhodamine B method
# Type: functional
row,SMILES,GI50
1,COc1cc2c(cc1OCc1cn(CCCCCOc3ccc4c(c3)CC[C@@H]3[C@@H]4CC[C@]4(C)[C@@H](O)CC[C@@H]34)nn1)N=C[C@@H]1CC(F)(F)CN1C2=O,190 nM

# Tested on: SiHa
# Test: Cytotoxicity against human SiHa cells by sulforhodamine B method
# Type: functional
row,SMILES,GI50
1,COc1cc2c(cc1OCc1cn(CCCCCOc3ccc4c(c3)CC[C@@H]3[C@@H]4CC[C@]4(C)[C@@H](O)CC[C@@H]34)nn1)N=C[C@@H]1CC(F)(F)CN1C2=O,1210 nM
2,COc1cc2c(cc1OCc1cn(CCCCCOc3ccc4c(c3)CC[C@@H]3[C@@H]4CC[C@]4(C)[C@@H](O)CC[C@@H]34)nn1)N=C[C@@H]1C[C@@H](F)CN1C2=O,110 nM

# Tested on: MCF7
# Test: Cytotoxicity against human MCF7 cells at 4 uM after 24 hrs by MTT assay
# Type: functional, cell-based
# How it was run: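 MCF-7 cells seeded at 10,000 per well, incubated overnight, then treated at 4 µM for 24 h; DMSO control. Medium replaced with MTT, 2 h at 37 °C. Formazan solubilised in extraction buffer, absorbance read at 570 nm, expressed as percent viability.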
row,SMILES,Activity
1,COc1cc2c(cc1OCc1cn(CCCCCOc3ccc4c(c3)CC[C@@H]3[C@@H]4CC[C@]4(C)[C@@H](O)CC[C@@H]34)nn1)N=C[C@@H]1CC(F)(F)CN1C2=O,Active
2,COc1cc2c(cc1OCc1cn(CCCCCOc3ccc4c(c3)CC[C@@H]3[C@@H]4CC[C@]4(C)[C@@H](O)CC[C@@H]34)nn1)N=C[C@@H]1C[C@@H](F)CN1C2=O,Active

# Tested on: MCF7
# Test: Induction of apoptosis in human MCF7 cells assessed up-regulation of p53 protein level at 4 uM after 24 hrs by Western blot analysis
# Type: functional, cell-based
# How it was run: as §2
row,SMILES,Activity
1,COc1cc2c(cc1OCc1cn(CCCCCOc3ccc4c(c3)CC[C@@H]3[C@@H]4CC[C@]4(C)[C@@H](O)CC[C@@H]34)nn1)N=C[C@@H]1C[C@@H](F)CN1C2=O,Active

# Tested on: ZR-75-1
# Test: Cytotoxicity against human ZR-75-1 cells by sulforhodamine B method
# Type: functional
row,SMILES,GI50
1,COc1cc2c(cc1OCc1cn(CCCCCOc3ccc4c(c3)CC[C@@H]3[C@@H]4CC[C@]4(C)[C@@H](O)CC[C@@H]34)nn1)N=C[C@@H]1CC(F)(F)CN1C2=O,180 nM
2,COc1cc2c(cc1OCc1cn(CCCCCOc3ccc4c(c3)CC[C@@H]3[C@@H]4CC[C@]4(C)[C@@H](O)CC[C@@H]34)nn1)N=C[C@@H]1C[C@@H](F)CN1C2=O,< 100 nM

# Target: Tubulin (Homo sapiens) (UniProt P68371+Q9H4B7+P0DPH7+P68366+Q13509+Q71U36+P04350+Q3ZCM7+P07437+P68363+Q9BQE3+Q6PEY2+Q13885+Q9BVA1+Q9BUF5)
# Test: Inhibition of tubulin polymerization in human MCF7 cells assessed as disruption of microtubule network at 4 uM after 24 hrs by DAPI based immunofluorescence assay
# Type: cell-based
# How it was run: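 MCF-7 cells on glass coverslips incubated 24 h with or without 4 µM compound. Fixed in 4% paraformaldehyde/0.02% glutaraldehyde, permeabilised in −20 °C methanol, blocked 1 h in 1% BSA/PBS. Stained with mouse anti-tubulin primary and Cy3 anti-mouse IgG secondary, nuclei with DAPI. Confocal images scored for microtubule integrity; nocodazole as reference.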
row,SMILES,inhibition
1,COc1cc2c(cc1OCc1cn(CCCCCOc3ccc4c(c3)CC[C@@H]3[C@@H]4CC[C@]4(C)[C@@H](O)CC[C@@H]34)nn1)N=C[C@@H]1C[C@@H](F)CN1C2=O,Active

# Tested on: PC-3
# Test: Cytotoxicity against human PC3 cells by sulforhodamine B method
# Type: functional
row,SMILES,GI50
1,COc1cc2c(cc1OCc1cn(CCCCCOc3ccc4c(c3)CC[C@@H]3[C@@H]4CC[C@]4(C)[C@@H](O)CC[C@@H]34)nn1)N=C[C@@H]1CC(F)(F)CN1C2=O,170 nM
2,COc1cc2c(cc1OCc1cn(CCCCCOc3ccc4c(c3)CC[C@@H]3[C@@H]4CC[C@]4(C)[C@@H](O)CC[C@@H]34)nn1)N=C[C@@H]1C[C@@H](F)CN1C2=O,< 100 nM

# Tested on: MCF7
# Test: Induction of apoptosis in human MCF7 cells assessed as activation of procaspase-7 at 4 uM after 24 hrs by Western blot analysis
# Type: functional, cell-based
# How it was run: as §2
row,SMILES,Activity
1,COc1cc2c(cc1OCc1cn(CCCCCOc3ccc4c(c3)CC[C@@H]3[C@@H]4CC[C@]4(C)[C@@H](O)CC[C@@H]34)nn1)N=C[C@@H]1C[C@@H](F)CN1C2=O,Active
